According to article PMC7114156 (Antiviral Research, 2009):
Several values for one entry are separate records, joined by “and”; a condition that tells them apart may be missing. Equal values may be shown once.

Key:
Vero cells = assay: Growth of uninfected Vero cells, MTS; format: cell-based, African Green monkey
How it was run: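 Cells were plated in 96-well plates in medium holding serial dilutions of test compound, 1 nM to 10 μM, with DMSO ≤1% (v/v) final. Growth was read by MTS after 72 h at 37 °C: 2 h with reagent plus phenazine methosulfate, then A490. K and Imax came from a fit to a modified Hill equation. Vero cells are African Green monkey.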

IM9 cells = assay: Growth of IM9 cell line; format: cell-based, human
B-LCL 5/2/1 = assay: Growth of B-LCL 5/2/1; format: cell-based, human
[1] = system: activated primary B cells; assay: Growth of activated primary B cells, CTG; format: cell-based, human; conditions: read-out: CC50, host primary cell growth, 72 h
W12-20850 cells [2] = assay: Growth of W12-20850 cells, MTS; format: cell-based, human
How it was run: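 For the time course, test compound was added at time zero to cells growing in 96-well plates. Growth was followed as rate of MTS reduction over 3 days from day zero, with untreated controls alongside.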

W12-20850 cells [3] = assay: Growth of W12-20850 cells, actin DNA by qPCR; format: cell-based, human
Namalwa = assay: Growth of Namalwa; format: cell-based, human; conditions: 72 h
How it was run: (§1)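 Cell lines carrying integrated viral genomes were plated in 96-well plates in medium with test compound. Growth was read by ATP luminescence (CellTiter-Glo) for HEK293 and WI38 VA13, and by MTS reduction (A490 after 2 h at 37 °C) for Namalwa, W12 20861, SiHa, Caski and HeLa. K and Imax came from a fit to a modified Hill equation.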

SiHa = assay: Growth of SiHa; format: cell-based, human; conditions: 72 h
How it was run: as §1

[4] = Growth of activated PBMC, MTS; format: cell-based; conditions: human, activated PBMCs
How it was run: (§2)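 Primary cells were plated in 96-well plates with serial dilutions of test compound, 3 nM to 100 μM, for 72 h at 37 °C. Read-out was CTG for resting B and CD4 T cells and MTS for PBMC, WI38 and HUVEC. Purity was 90–95% for B cells and 97% for CD4 cells. Activated PBMCs were stimulated with phytohemagglutinin plus IL2.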

[5] = Growth of HUVEC endothelial cells, MTS; format: cell-based; conditions: human
How it was run: as §2

IFIT1 promoter = assay: Luciferase assay, luciferase under control of the IFIT1 promoter in HEK293 cells; format: cell-based, human; conditions: 10 and 30 nM, over a 48-h period
immortalized cell lines = assay: Growth of immortalized cell lines; format: cell-based
EBV = assay: Viral yield in IM9 cells by quantitative PCR; format: cell-based; conditions: data not shown
[6] = Homo sapiens, read-out: K, Growth, MTS

O=C(N[C@@H]1CCCc2c1[nH]c1ccc(Cl)cc21)c1ccccn1 [GSK983, N-[(1R)-6-Chloro-2,3,4,9-tetrahydro-1H-carbazol-1-yl]-2-pyridinecarboxamide]
Outcome of growth inhibition over time (Vero cells; data not shown): cytostasis | Imax, uninfected host cell growth, MTS (Vero cells; data of Fig. 3): 37% | Imax, Growth, MTS (Vero cells; kidney epithelial, 72 h, 4 titrations): 43 ± 1% | EC50 (IM9 cells; Homo sapiens, IM-9, 72 h, read-out: K, cell line growth): 16 ± 2 nM | Selectivity index (IM9 cells; IM9 (EBV) vs activated B cell): >620 ± 80 | Outcome of growth inhibition over time (IM9 cells; IM9, 3 days, higher concentrations): cell death | Selectivity index (B-LCL 5/2/1; B-LCL 5/2/1 (EBV) vs activated B cell): >700 ± 15 | Imax, cell line growth (B-LCL 5/2/1; B-LCL 5/2/1 (EBV), CTG, 72 h): 93 ± 1% | EC50 (B-LCL 5/2/1; Homo sapiens, 72 h, read-out: K, cell line growth): 14 ± 0.3 nM | CC50 [1]: > 10000 nM | EC50 (W12-20850 cells [2]; Homo sapiens, W12-20850, 96 h, read-out: K, Growth, MTS): 11 ± 2 nM | Outcome of growth inhibition over time (W12-20850 cells [2]; W12, 3 days, rate of MTS reduction): cytostasis | Imax, Growth, MTS (W12-20850 cells [2]; W12-20850, 4 days): 60% and 60 ± 7% | EC50 (W12-20850 cells [3]; Homo sapiens, W12-20850, read-out: K, Growth, Actin DNA, qPCR): 6 ± 0.4 nM | Imax, Growth, Actin DNA, qPCR (W12-20850 cells [3]; W12-20850): 60 ± 1% | EC50 (Namalwa; [6]): 10 ± 2 nM | Imax, Growth, MTS (Namalwa; Namalwa, EBV integrated): 66% and 66 ± 2.5% | Imax, Growth, MTS (SiHa; HPV16 integrated): 39 ± 1.6% | EC50 (SiHa; [6]): 37 ± 6 nM | CC50 at 72 h [4]: 224000 nM | CC50 at 72 h [5]: > 10000 nM | Induction of luciferase under control of the IFIT1 promoter (IFIT1 promoter): Strong induction | Selectivity index (immortalized cell lines; EBV and HTLV-1 viral-immortalized cell lines vs related primary cells): approximately 1000 | Time after addition of the compound until reduction in growth rate (immortalized cell lines; W12, U937 and IM9 growth curves): approximately 24 h | Concentrations at which apoptosis or cytostasis is induced (immortalized cell lines; depending on the cell line): over 20 nM | EC50 (immortalized cell lines; read-out: EC50 values, growth of cell lines immortalized by HTLV-1, EBV, HPV, SV40 and Ad-5): 10 to 40 nM | Viral yield in IM9 cells by quantitative PCR (EBV): decrease in parallel with inhibition of cell growth
